Assay outcomes deposited in PubChem by Broad Institute.
DENV2 CPE: inhibitors of DENV2 cytopathic effect, primary screen, cell-based, plate reader, single concentration; actives 1.7% (n = 350,000); CPE inhibition, % at 9.99 µM; DENV2-infected cells, cytopathic effect rescue; AID 651640, 2012; in the data active = CPE inhibition above about 20%, passing the limit was not always enough; inconclusive = no clear call, values can overlap the other calls; tested in BHK-21 cells;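 also: 0% = median of neutral control wells and 100% = median of positive control wells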
E-sel inducer: E-selectin induction in HUVECs, primary screen, imaging, HUVEC, immunofluorescence imaging, single point. P16581. normalized: neutral wells 0, TNF-alpha wells 100. activation, % at 7.58 µM. actives 0.37% (n = 260,000). AID 686992, 2013;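 active = mean E-selectin-positive cell signal at least 10% of the positive control, reached in at least 60% of replicates, without over 20% cell loss; inconclusive = no rule given, readout overlaps actives, possibly toxicity-flagged; inactive = the rest, including those meeting only one limit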
Target sequence (P16581 whole entry, looked up): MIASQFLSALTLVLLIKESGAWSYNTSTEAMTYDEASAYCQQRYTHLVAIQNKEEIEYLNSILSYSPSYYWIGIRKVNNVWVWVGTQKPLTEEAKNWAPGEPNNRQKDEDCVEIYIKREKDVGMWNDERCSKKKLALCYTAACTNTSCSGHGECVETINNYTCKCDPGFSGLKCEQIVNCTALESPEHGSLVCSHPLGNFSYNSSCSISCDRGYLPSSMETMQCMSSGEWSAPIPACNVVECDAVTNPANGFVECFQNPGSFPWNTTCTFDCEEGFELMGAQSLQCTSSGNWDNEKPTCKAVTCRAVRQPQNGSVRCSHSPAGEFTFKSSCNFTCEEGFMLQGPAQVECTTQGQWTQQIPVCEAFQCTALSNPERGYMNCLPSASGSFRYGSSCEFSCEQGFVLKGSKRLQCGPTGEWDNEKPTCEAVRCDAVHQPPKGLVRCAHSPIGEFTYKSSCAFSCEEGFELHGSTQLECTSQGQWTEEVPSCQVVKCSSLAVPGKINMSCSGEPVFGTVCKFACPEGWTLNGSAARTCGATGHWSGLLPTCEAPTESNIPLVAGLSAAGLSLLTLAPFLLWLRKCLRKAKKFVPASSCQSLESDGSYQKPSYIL
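System: HUVEC / Compound: single concentration / Signal: immunofluorescence imaging / Read-out: percent E-selectin-positive cells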
SIRT5 inh: SIRT5 desuccinylase inhibitors, primary screen, biochemical, fluorescence imaging, single point, set 5. inhibition, % at 15 µM. NAD-dependent protein deacylase sirtuin-5, mitochondrial (Homo sapiens), Q9NXA8. Purified SirT5, succinyl-peptide AMC, trypsin-coupled fluorescence. actives 1.1% (n = 330,000). AID 652115, 2013; in the data active = inhibition above about 15%; inconclusive = no clear call, values can overlap the other calls
The depositor's hits bear a star; ? = inconclusive; · = not tested or not shown. Only some compounds are listed: those with a hit (about 2.8% of all), similar ones and a draw of the others.

SMILES	DENV2 CPE	E-sel inducer	SIRT5 inh
COc1ccc(-c2ccc(=O)[nH]n2)cc1	4	·	-2
CCCC(=O)N1CC2(C1)CN(C(=O)CC1CC1)[C@@H](CO)c1c2c2ccc(OC)cc2n1C	8	0	·
C[C@@H]1CN([C@@H](C)CO)C(=O)c2cc(C#Cc3cccc(F)c3)cnc2O[C@@H]1CN(C)C(=O)C1CCC1	87*	0	1
COCCNC(=O)C1(C)CCN(C(=O)c2cc(C(C)(C)C)nn2C)C1 (stereo not drawn)	38*	0	·
CCCC(=O)Nc1ccc2c(c1)OC[C@@H](C)N(C(=O)c1ccccn1)C[C@H](C)[C@H](OC)CN(C)C2=O	-5	0	6
O=S(=O)(c1ccccc1)N1CC[C@@H]2[C@H](CO)Nc3ccc(C#Cc4cccc(F)c4)cc3[C@@H]21	9	1	-1
COC(=O)C[C@H]1C[C@H]2c3cc(NC(=O)Cc4ccncc4)ccc3O[C@H]2[C@H](CO)O1	10	-1	0
CNc1ccccc1C(C)(C)c1cc(-c2cccc(OC)c2)no1	5	46*	8
O=C(Nc1ccccc1)C1CCCN1C(=O)Nc1ccccc1[N+](=O)[O-] (stereo not drawn)	·	·	-1
Cc1ccc(S(=O)(=O)N(C)C[C@@H]2Oc3ccc(NC(=O)Cn4cnnn4)cc3CC(=O)N([C@H](C)CO)C[C@@H]2C)cc1	31*	0	-5
CCC(=O)N1C[C@@H](C)[C@H](OC)CN(C)C(=O)c2ccc(NC(=O)C3CCOCC3)cc2OC[C@H]1C	·	0	·
C[C@@H]1CN([C@@H](C)CO)S(=O)(=O)c2ccc(C#Cc3ccc(F)cc3)cc2O[C@H]1CN(C)S(=O)(=O)c1ccc(F)cc1	-3	1	23*
Cc1cc(C)c2nc(N3C(=O)C(O)=C(C(=O)c4ccco4)C3c3cccc(O)c3)sc2c1 (stereo not drawn)	2	·	17*
CCC/C(=C1/c2ccccc2C(=O)N1c1ccccc1)c1ccc(O[C@@H]2CCCCO2)cc1	37*	0	0
CNC[C@H]1Oc2c(NS(=O)(=O)c3ccc(Cl)cc3)cccc2C(=O)N([C@H](C)CO)C[C@H]1C	79*	0	-4
COc1ccc(NC(=O)N(C)C[C@H]2Oc3ccc(NC(=O)c4ccncc4)cc3CC(=O)N([C@H](C)CO)C[C@H]2C)cc1	10	42*	-2
COc1cccc(-c2ccc3c(c2)O[C@H](CN(C)C(=O)C2CC2)[C@H](C)CN([C@@H](C)CO)S3(=O)=O)c1	?	2	-5
COc1ccc(C#Cc2ccc([C@H]3[C@@H](CO)N4CCCCN(C(=O)Nc5ccc(F)cc5)C[C@@H]34)cc2)cc1	30*	0	6
Cc1ccc(S(=O)(=O)Nc2ccc3c(c2)C(=O)N([C@H](C)CO)C[C@H](C)[C@H](CN(C)S(=O)(=O)c2ccc(F)cc2)OCCCC[C@H](C)O3)cc1	-2	0	17*
CCCNC(=O)[C@@H]1[C@@H](CO)[C@@H]2Cn3c(cccc3=O)[C@H]1N2C(=O)NCCC	0	-1	2
O=C(C[C@@H]1CC[C@H]2[C@@H](COC[C@H](O)CN2Cc2cc(F)ccc2F)O1)N1CCc2ccccc2C1	5	0	6
O=C(NCC1CCCCC1)[C@@H]1[C@@H](CO)[C@@H]2Cn3c(ccc(-c4cccnc4)c3=O)[C@H]1N2	106*	0	-37
O=C(C[C@@H]1CC[C@@H](NS(=O)(=O)c2ccc(F)cc2)[C@@H](CO)O1)NC1CCCCC1	-4	0	3
O=[N+]([O-])c1cccc(NC(=S)N2CCc3ccccc32)c1	70*	·	2
COc1ccc(S(=O)(=O)N(C)C[C@H]2OCCCC[C@H](C)Oc3ccc(NS(=O)(=O)c4cccs4)cc3C(=O)N([C@H](C)CO)C[C@@H]2C)cc1	-7	0	12
SMILES	DENV2 CPE	E-sel inducer	SIRT5 inh
C[C@@H]1CN([C@@H](C)CO)C(=O)c2cc(NC(=O)Nc3cccc4ccccc34)ccc2O[C@@H](C)CCCCO[C@H]1CN(C)Cc1ccc2c(c1)OCO2	-24	0	·
COc1ccc(CNC(=O)C[C@@H]2C=C[C@H](NC(=O)c3ccc4c(c3)OCO4)[C@H](CO)O2)cc1	7	0	-1
C[C@@H]1CN([C@@H](C)CO)S(=O)(=O)c2ccc(-c3cccc(C#N)c3)cc2O[C@H]1CN(C)C(=O)Nc1cc(F)ccc1F	3	0	5
CCCN(CC1CCCO1)C(=O)c1cc(COc2cccc(OC)c2)on1 (stereo not drawn)	-3	·	1
O=C(O)C1C2CCC(C2)C1C(=O)NCCc1ccc(F)cc1 (stereo not drawn)	-2	0	17*
CC(=O)/C(C#N)=C1\NC(=O)C(Cc2ccc(F)cc2)S1 (stereo not drawn)	-3	0	2
COc1ccc2c(=O)cc(-c3ccncc3)oc2c1OC	33*	0	·
O=C(O)c1ccc(/C=C2/SC(=S)N(Cc3ccccc3)C2=O)cc1	-5	0	-1
Cc1noc(C)c1NC(=O)Nc1cccc2c1O[C@H](CN(C)Cc1ccc3c(c1)OCO3)[C@@H](C)CN([C@H](C)CO)C2=O	1	-3	·
CCCN1[C@@H]2c3ccc(-c4ccc(OC)cc4)c(=O)n3C[C@H]1[C@H](CO)[C@H]2C(=O)NCC	-14	0	-31
COc1ccc(N2CCN(C(=O)[C@H](C)NC(=O)c3ccccc3Cl)CC2)cc1	-8	·	-2
COc1ccc2c3c(n(C)c2c1)[C@@H](CO)N(S(=O)(=O)c1ccc(C)cc1)CC31CN(S(=O)(=O)c2ccc(C)cc2)C1	63*	0	·
C[C@H](O)C#Cc1cnc2c(c1)C(=O)N([C@H](C)CO)C[C@H](C)[C@@H](CN(C)C(=O)CN1CCOCC1)O2	-6	·	-1
COc1ccc(-c2ccc3c(c2)[C@H]2[C@H](CCN2C(=O)c2cccc(F)c2)[C@H](CO)N3)cc1	-17	0	3
C[C@@H]1CCCCO[C@H](CN(C)C(=O)NC2CCCCC2)[C@H](C)CN([C@H](C)CO)C(=O)c2cc(NC(=O)NC3CCCCC3)ccc2O1	18	0	4
COc1ccc(S(=O)(=O)Nc2ccc3c(c2)CC(=O)N([C@H](C)CO)C[C@H](C)[C@H](CN(C)Cc2ccc(-c4ccccc4)cc2)O3)cc1	11	0	12
O=C(C[C@H]1CC[C@H]2[C@@H](COC[C@@H](O)CN2C(=O)Nc2ccc(Cl)c(Cl)c2)O1)NCc1ccc(Cl)cc1	29*	0	-2
C[C@@H]1CN([C@@H](C)CO)S(=O)(=O)c2ccc(-c3ccccc3)cc2O[C@H]1CN(C)C(=O)C1CCC1	·	0	·
OC[C@H]1[C@@H](c2ccccc2)C2(CN(Cc3nccs3)C2)N1CC1CCOCC1	-5	0	-5
CN1c2ccc(C3=CCCCC3)cc2[C@@H]2[C@@H](CCN2C(=O)Nc2ccc(F)cc2)[C@@H]1CO	·	0	-1
COc1ccc(S(=O)(=O)Nc2ccc3c(c2)C(=O)N([C@@H](C)CO)C[C@@H](C)[C@H](CN(C)C)OCCCC[C@@H](C)O3)cc1	2	1	-3
CC(C)CN(CCNC(=O)c1cn(C)c2ccc(S(=O)(=O)N3CCCC3)cc2c1=O)CC(C)C	0	0	-4
CCN(CC)c1ccc2cc(C(C)=O)c(=O)oc2c1	·	·	2
C[C@@H]1CN([C@@H](C)CO)C(=O)Cc2cc(NS(C)(=O)=O)ccc2O[C@H]1CN(C)S(=O)(=O)c1ccccc1	-11	-3	-1
